Test results: ChEMBL document CHEMBL1144742, “Mithramycin analogues generated by combinatorial biosynthesis show improved bioactivity” (2008)

Key:
[1] = tested on: MCF7; experiment: Induction of apoptosis in estrogen receptor positive human MCF7 cells at 15 uM after 24 hrs by TUNEL assay; type: functional
Summary of the method: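 ER-positive MCF-7 breast cancer cells, exposed 24 h at 15 μM. Apoptotic cells scored by TUNEL labelling and confocal microscopy, expressed as percent TUNEL-positive, normalized against untreated baseline. Mean ± standard error from three independent experiments.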

[2] = tested on: MDA-MB-231; experiment: Induction of apoptosis in estrogen receptor negative human MDA231 cells at 20 uM after 24 hrs by TUNEL assay; type: functional
Summary of the method: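 ER-negative MDA-231 breast cancer cells, treated 24 h at 20 μM. Apoptosis read by TUNEL staining with confocal microscopy as percent TUNEL-positive cells. Baseline apoptosis of untreated cells used for normalization. Mean ± standard error of three independent experiments.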

| SMILES | Activity [1] [%] | Activity [2] [%] |
| --- | --- | --- |
| CO[C@H](C(=O)[C@@H](O)[C@@H](C)O)[C@@H]1Cc2cc3cc(O[C@H]4C[C@@H](O[C@H]5C[C@@H](O)[C@H](O)[C@@H](C)O5)[C@H](O)[C@@H](C)O4)c(C)c(O)c3c(O)c2C(=O)[C@H]1O[C@H]1C[C@@H](O[C@H]2C[C@@H](O[C@H]3C[C@](C)(O)[C@H](O)[C@@H](C)O3)[C@@H](O)[C@H](C)O2)[C@H](O)[C@@H](C)O1 | 3.9 | 6.46 |
| CO[C@H](C(=O)[C@@H](O)[C@@H](C)O)[C@@H]1Cc2cc3cc(O[C@H]4C[C@@H](O)[C@H](O)[C@@H](C)O4)c(C)c(O)c3c(O)c2C(=O)[C@H]1O[C@H]1C[C@@H](O[C@H]2C[C@@H](O[C@H]3C[C@](C)(O)[C@H](O)[C@@H](C)O3)[C@@H](O)[C@@H](C)O2)[C@H](O)[C@@H](C)O1 | 26.3 | 12.6 |
| CO[C@H](C(=O)[C@@H](O)[C@@H](C)O)[C@@H]1Cc2cc3cc(O[C@H]4C[C@@H](O[C@H]5C[C@@H](O)[C@H](O)[C@@H](C)O5)[C@H](O)[C@@H](C)O4)c(C)c(O)c3c(O)c2C(=O)[C@H]1O[C@H]1C[C@@H](O[C@H]2C[C@](C)(O)[C@H](O)[C@@H](C)O2)[C@H](O)[C@@H](C)O1 | 50.3 | 7.29 |
| CO[C@H](C(=O)[C@@H](O)[C@@H](C)O)[C@@H]1Cc2cc3cc(O[C@H]4C[C@@H](O[C@H]5C[C@@H](O)[C@H](O)[C@@H](C)O5)[C@H](O)[C@@H](C)O4)c(C)c(O)c3c(O)c2C(=O)[C@H]1O[C@H]1C[C@@H](O[C@H]2C[C@@H](O[C@H]3C[C@H](O)[C@H](O)[C@@H](C)O3)[C@@H](O)[C@@H](C)O2)[C@H](O)[C@@H](C)O1 | 64.8 | 63.6 |
